# Results: PubChem BioAssay AID685 (PCMD, 2007)
# Out of some 30,000 compounds screened, about 80 (0.3%) were called active.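 The calls were made as follows: active = mutant and wild-type yeast strains alike exhibit over 30% growth inhibition; inconclusive = a strain exceeds 50% while the second remains under 30%; inactive = the rest.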 For the sample, actives were picked, then their nearest neighbours and some compounds at random.
# Assay: yeast growth toxicity, wild-type and mutant, primary screen, cytotoxicity control for eIF2B function restoration project, wild-type and eIF2Bepsilon R284H mutant, A595 (AID 685);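 also: 0% = untreated cell controls and 100% = YPD media blanks without cells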
# Conditions: A595 turbidity, 16 h, stronger effect = higher value, screened at 25 µM (by protocol)
# In short: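 system = S. cerevisiae wild-type or eIF2Bepsilon-R284H mutant strain | buffer or medium = YPD medium | dosing = one dose, 25 µM compound, 0.2% DMSO | schedule = 16 h at 30 °C | measured by = A595 turbidity | evaluation = growth inhibition (%) versus cell controls and blanks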
# [1] = S. cerevisiae eIF2Bepsilon-R284H mutant growth
Compound,growth inhibition [1],growth inhibition (S. cerevisiae wild-type growth)
Cc1ccc(-n2ccc(=O)c(C(=O)O)n2)cc1,18.9%,4.62% (inactive)
COc1ccc(CN2CCCCC2C)cc1OC (configuration not stated),12.5%,8.46% (inactive)
O=C(CN1CCSCC1)N/N=C/c1ccc(F)cc1,17.5%,10% (inactive)
CC1CC2=C(CC1/C=N/NC(N)=S)C(C)(C)CCC2 (configuration not stated),41.9%,30% (active)
O=c1c2ccccc2nc(CSc2nnnn2-c2ccccc2)n1-c1ccccc1,-14.8%,-3.81% (inactive)
COc1ccc(N2CCN(C(=O)CCc3nc(-c4ccc(C)cc4)no3)CC2)cc1,5%,10% (inactive)
O=C(NCCCCCCNC(=O)NCc1ccco1)NCc1ccco1,24.3%,17.8% (inactive)
C/C(=N\NC(=O)c1nc(C)cc(C)n1)c1ccccc1,24.3%,15.2% (inactive)
COc1ccc2oc(C)c(NC(C)=O)c2c1,-6.67%,17.6% (inactive)
N#Cc1c(/N=C/N2CCCC2)oc(-c2ccccc2)c1-c1ccccc1,7.69%,-15.7% (inactive)
CCOCCOCCC(C(=O)O)P(=O)(c1ccccc1)c1ccccc1 (configuration not stated),16.7%,13.8% (inactive)
CN=C1SC(CC(=O)Nc2ccc(C(=O)O)cc2)C(=O)N1C (configuration not stated),10.3%,13.1% (inactive)
O=C(CCC(=O)OCC(F)(F)C(F)F)NCc1ccccc1,8.11%,2.5% (inactive)
CCOC(=O)c1cc2c(ccn2C)n1CC(=O)N1CCC(C)CC1,4.55%,-20.7% (inactive)
CCOCCCNC(=O)C(NC(=O)CNC(=O)c1ccccc1)c1ccc(C)cc1 (configuration not stated),0%,1.25% (inactive)
COC(=O)c1ccc(S(=O)(=O)c2ccc(C(=O)OC)s2)s1,-35.1%,-57.5% (inactive)
CC(C)NC(=O)C(=O)NCCN1CCN(S(=O)(=O)c2ccc(Cl)cc2)CC1,7.69%,7.31% (inactive)
CCNC(=O)c1sccc1-n1cccc1,12.9%,8.21% (inactive)
COC(=O)c1cc(NC(=O)CC2C(=O)NCCN2C(=O)c2ccc(F)cc2)cc(C(=O)OC)c1 (configuration not stated),14.3%,3.33% (inactive)
COc1ccc(O)c(C(=O)c2cnc3onc(C(C)C)c3c2)c1,-10.5%,8.18% (inactive)
O=C(C1CCC(C(=O)N2CCCC2)CC1)N1CCCC1 (configuration not stated),-12.9%,-0.38% (inactive)
Cc1ccc(C2C(C#N)C(C#N)N3CCCN23)cc1 (configuration not stated),13%,-7.5% (inactive)
Cc1ccc(N(CC(=O)Nc2cccc(N(C)S(C)(=O)=O)c2)S(C)(=O)=O)cc1,16.1%,8.21% (inactive)
COc1cc2c(cc1OC)C(C(C)C)=NC(C)(C)C2,3.13%,7.59% (inactive)

Compound,growth inhibition [1],growth inhibition (S. cerevisiae wild-type growth)
CC(C)=C1SC(N2CCN(c3cccc(C)c3)CC2)=NC1=O,16.2%,11.8% (inactive)
O=S(=O)(NCC1OCCc2ccccc21)c1ccccc1 (configuration not stated),15.2%,16.1% (inactive)
CCCCOc1ccc(N(CC(=O)NCC2CCCO2)C(=O)CCC(=O)Nc2cc(C)ccn2)cc1 (configuration not stated),-6.45%,-28.3% (inactive)
O=C(c1ccc(CN2CCOCC2)cc1)N1CCN(c2ccccc2F)CC1,8.33%,11.9% (inactive)
Cc1ccc(-c2cc(C(=O)NCC3CCCO3)c3ccccc3n2)o1 (configuration not stated),-6.45%,6.79% (inactive)
COc1ccccc1NC(=O)C1CCCN(c2cc(C)nc3ncnn23)C1 (configuration not stated),-7.89%,2.42% (inactive)
O=C(CN1CCOCC1)Nc1ccccc1,12.8%,11.2% (inactive)
COc1ccc(CN(Cc2ccco2)S(=O)(=O)c2ccc(S(=O)(=O)N3CCCC3)cc2)cc1,-2.56%,16.6% (inactive)
CCN(CC)C(=O)CSc1nnc(C2CCCCC2)o1,6.82%,9.66% (inactive)
CCN(CC)CCn1c(=S)[nH]c2ncccc2c1=O,5.13%,11.5% (inactive)
CCCCN1C(=O)/C(=C2/C=CC=CN2C)SC1=S,18.9%,21.5% (inactive)
Cc1cc(C(=O)Nc2ccccc2N2CCOCC2)c2ccccc2n1,15.2%,28.1% (inactive)
O=c1[nH]nc(CSCc2ccccc2Cl)[nH]1,-3.13%,-3.79% (inactive)
O=C(Nc1ccc(Cl)cc1)c1cc2nc(C3CC3)cc(C(F)(F)F)n2n1,-4.05%,1.92% (inactive)
CC(=O)c1cccc(NC(=O)Nc2ccc(C)cc2)c1,12.5%,-4.69% (inactive)
O=C(CCS(=O)(=O)c1cccc2nsnc12)N1CCN(c2ccccc2F)CC1,12.5%,11.5% (inactive)
CC(C)(C)NC(=O)CN(Cc1cccs1)C(=O)CNS(=O)(=O)c1ccccc1,14.1%,11.6% (inactive)
CCC(O)CNc1nc(-n2nc(C)cc2C)nc2sc3c(c12)CC(C)(C)OC3 (configuration not stated),-4.55%,4.83% (inactive)
COc1ccc(S(=O)(=O)NCc2ccc(C(=O)N(C)Cc3ccco3)cc2)cc1,6.06%,-4.07% (inactive)
Cc1cccc(N(CC(=O)N2CCOCC2)S(C)(=O)=O)c1,-23.8%,4.83% (inactive)
CCOC(=O)C1=C(CSc2nccn2C)NC(=O)NC1c1ccc(OC)cc1 (configuration not stated),5.26%,17.1% (inactive)
COC(=O)/C(NC(C)=O)=C(\C)c1ccc(Cl)cc1,-32.3%,8.3% (inactive)
O=C(CSc1n[nH]c(-c2cccnc2)n1)Nc1ccnc2ccccc12,7.69%,1% (inactive)
CCc1cc(Br)ccc1NC(=O)C1CCCO1 (configuration not stated),18.5%,-7.78% (inactive)

Compound,growth inhibition [1],growth inhibition (S. cerevisiae wild-type growth)
CC(C)(C)C(=O)Cn1c(NCCO)nc2ccccc21,-6.25%,21% (inactive)
CCOc1ccc(S(=O)(=O)Nc2ccc(S(=O)(=O)Nc3cc(OC)ccc3OC)cc2)cc1,6.38%,5.67% (inactive)
COc1ccc(NC(=O)Cn2c(=O)n(Cc3ccco3)c(=O)c3ccccc32)cc1,-12.8%,-47.3% (inactive)
Cc1ccc(S(=O)(=O)N2CCN(S(=O)(=O)N3CCOCC3)CC2)cc1,-11.9%,10.3% (inactive)
CC1CCC2(CC1)NC(=O)N(CC(=O)c1cccn1C)C2=O (configuration not stated),-4.76%,3% (inactive)
CCN(CC)C(=O)CSc1ncnc2c1cnn2-c1ccccc1,-12.9%,1.3% (inactive)
O=C(NC(=O)c1ccccc1)NC(=O)c1ccccc1,5.26%,12.5% (inactive)
CC(OC(=O)CN1C(=O)C2CCCCC2C1=O)C(=O)Nc1ncc(Cl)cc1Cl (configuration not stated),15.2%,19.3% (inactive)
CCOC(=O)c1ccc2c(c1)nc(SCC(=O)NC(C)C)n2CC,7.69%,3.45% (inactive)
CCOc1ccc(NC(=O)C2CCCN(C(=O)Nc3ccccc3)C2)cc1 (configuration not stated),8.33%,16.3% (inactive)
COc1ccc(NC(=O)COC(=O)Cn2c(C)nc3ccccc32)cc1OC,-9.52%,-7.04% (inactive)
Cc1[nH]n(-c2cccc(Cl)c2)c(=O)c1/C=N/n1c(C)nc2ccccc2c1=O,2.56%,21% (inactive)
O=S1(=O)C=C(SCCN2CCCC2)c2ccccc21,13.5%,27.4% (inactive)
Cc1cc(C)c2nc(NC(=O)C3CCCO3)sc2c1 (configuration not stated),28.2%,10.3% (inactive)
Cc1nnc(SCC(=O)Nc2ncc3c(n2)CC(C)(C)CC3=O)s1,10.3%,35% (inactive)
COCCCNC(=O)COc1cc(C)c(Cl)c(C)c1,-13.6%,8.44% (inactive)
Cc1ccc(S(=O)(=O)N(C)C2(C)CCS(=O)(=O)C2)cc1 (configuration not stated),5%,-6.15% (inactive)
OC(CNCC1CCCO1)Cn1c2ccc(Br)cc2c2cc(Br)ccc21 (configuration not stated),100%,86.7% (active)
COc1ccc(-c2cc(C(F)(F)F)nc(NCc3cccnc3)n2)cc1,25.5%,15.3% (inactive)
CCCCNC(=O)C1CCCN(S(=O)(=O)c2ccc(S(=O)(=O)NCC(C)C)cc2)C1 (configuration not stated),28.2%,0.77% (inactive)
CCC(c1nnnn1C1CCCC1)N1CCN(C(=O)c2ccco2)CC1 (configuration not stated),-13.6%,-4.24% (inactive)
COc1cc(C)c(C(C)C)cc1S(=O)(=O)n1ccnc1,-20%,-17% (inactive)
COc1cccc(OCc2cc(/C=N/NC(=O)c3nc(Cl)c(Cl)c(N)c3Cl)ccc2OC)c1,-17.9%,-14.8% (inactive)
CS(=O)(=O)N1CCN(c2cccc(Cl)n2)CC1,18.9%,-6.15% (inactive)

Compound,growth inhibition [1],growth inhibition (S. cerevisiae wild-type growth)
COc1ccc(N2CCN(Cc3ccc(Br)s3)CC2)cc1,10%,16.1% (inactive)
Cc1ccc(Cc2c(C)nc3nc(SCC(=O)NCCN4CCOCC4)nn3c2C)cc1,0%,3.33% (inactive)
CC(=O)Nc1ccccc1OC(=O)N1CCOCC1,2.94%,27.7% (inactive)
CS(=O)(=O)N(CC(=O)N1CCN(c2ccc(F)cc2)CC1)C1CCCCC1,4.76%,3.1% (inactive)
Cc1ccc(OCCCC(=O)Nc2ccc(N3CCOCC3)cc2)cc1,-14.3%,12.7% (inactive)
C=CCc1ccc(OCCOc2cccc(/C=N/n3cnnc3)c2)c(OC)c1,-40.9%,5% (inactive)
CC(C)C[C@@H](N)c1nnc(SCC(=O)c2ccc(Cl)cc2)o1,-4.76%,-22.1% (inactive)
CC(C)Oc1ccc(Oc2ccc(C(F)(F)F)cn2)cc1,7.69%,6% (inactive)
Cc1ccc(-c2csc(NC(=O)Cc3cccs3)n2)cc1C,0%,33.1% (inactive)
CCOC(=O)c1ccc(N2C(=O)CC(Sc3nc(O)c(CC)c(=O)[nH]3)C2=O)cc1 (configuration not stated),0%,-8% (inactive)
O=C(O)CCC(=O)NCc1ccc(C(=O)O)cc1,16.7%,9.62% (inactive)
C=CCn1c(SCc2c(C(=O)OC)sc(N)c2C(=O)OC)nnc1-c1ccc(Cl)cc1,6.98%,-10.3% (inactive)
CCOC(=O)N1CCN(C(=O)COc2ccc(Br)cc2)CC1,0%,10.3% (inactive)
NC(=O)c1ncc(C(F)(F)F)cc1Oc1ccc(F)cc1,-3.33%,19.2% (inactive)
N/C(=N\OC(=O)Nc1ccc(Cl)c(Cl)c1)c1ncc(C(F)(F)F)cc1Cl,30.3%,35.2% (active)
CC1=NN(/C(=N\c2nnc(C)s2)Nc2ccccc2)[C@H](c2ccc(C)cc2)S1,-6.45%,20.2% (inactive)
CCOc1cc(N2CCOCC2)c(OCC)cc1NC(=O)COC(=O)[C@H](Cc1c[nH]c2ccccc12)NC(C)=O,6.98%,26.6% (inactive)
O=C(CSCc1ccccc1)N1CCc2ccccc21,9.38%,14.7% (inactive)
CCC(=NC1CC(C)(C)NC(C)(C)C1)C1=C(O)CC(C)(C)CC1=O,14.8%,23.3% (inactive)
Cc1cccc(S(=O)(=O)CC(=O)Nc2nc(-c3ccccc3)cs2)c1,10%,3.33% (inactive)
CC(C)(CNC(=O)c1cc(=O)[nH]c2ccccc12)N1CCOCC1,-23.8%,-1.08% (inactive)
O=C(NCC1CCC(C(=O)O)CC1)OCc1ccccc1 (configuration not stated),0%,-12.5% (inactive)
CCOc1ccc(NC(=O)CCS(=O)(=O)c2ccc3c(c2)CCCN3C(=O)CC)cc1,13.5%,10.8% (inactive)
Cc1ccc(S(=O)(=O)Oc2ccc(/C=N/NC(=O)c3c(Cl)cnn3C)cc2)cc1,0%,11.2% (inactive)
